These results are taken from ChEMBL document CHEMBL2010650, “Synthetic N-alkylated iminosugars as new potential immunosuppressive agents” (ACS Med Chem Lett, 2011).

Calls of active or inactive are those of the source. The rule behind the calls is not given here. Bounds are passed on as bounds.

Data set [1] is described as follows: Immunosuppressive activity in BALB/c mouse splenocytes assessed as inhibition of concanavalin-A-induced cell proliferation at 30 uM after 48 hrs by MTT assay. Format: functional. The note with it: Splenocyte. In short, it runs like this: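 Mouse splenocytes stimulated with Con A at 2.5 μg/mL, incubated with compound at 37 °C, 5% CO₂ for 48 h. Proliferation read by MTT assay. Con A-treated cells serve as control, CsA (1 μM) as positive control. Inhibition is expressed relative to control, as means ± SEM.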

Data set [2] is filed under the species Mus musculus. The experiment in a line: Toxicity in C57BL/6 mouse transplanted with trunk skin of BALB/c mouse assessed as mortality. The format is organism-based. The note with it: in vivo.
The subject of data set [3] is Mus musculus. Description: Immunosuppressive activity in C57BL/6 mouse transplanted with trunk skin of BALB/c mouse assessed as increase of allograft mean survival time at 50 umol/kg, sc (reference value: 11.25 +/- 1.83 days). The format is functional.
Data set [4] has as its system Splenocyte. Description: Immunosuppressive activity in BALB/c mouse splenocytes assessed as reduction in concanavalin-A-induced IL4 production at 30 uM after 48 hrs by ELISA. Also on record: scale not given: the % may be the effect or the level left. Format: functional. In short, it runs like this:
(§1)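 Splenocytes induced with 2.5 μg/mL Con A, co-incubated with compound 48 h at 37 °C, 5% CO₂. Culture supernatant assayed for IFN-γ or IL-4 by mouse ELISA kit. Reduction is relative to Con A-only control, with CsA 1 μM as positive control.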

Data set [5] relates to Th2. The experiment in a line: Immunosuppressive activity in Th2 cells assessed as reduction of IL-4 production. Format: functional, cell-based.
For data set [6], the system named is Splenocyte. The experiment in a line: Immunosuppressive activity in BALB/c mouse splenocytes assessed as reduction in concanavalin-A-induced IFN-gamma production at 30 uM after 48 hrs by ELISA. The format is functional. Also on record: scale not given: the % may be the effect or the level left. A digest of the protocol:
as §1

In data set [7] the test system is Th1. Description: Immunosuppressive activity in Th1 cells assessed as reduction of IFNgamma production. The format is functional, cell-based.
Data set [8] deals with Splenocyte. Description: Immunosuppressive activity in BALB/c mouse splenocytes assessed as reduction in concanavalin-A-induced IFN-gamma production at 1 uM after 48 hrs by ELISA. Format: functional. More on the design: scale not given: the % may be the effect or the level left. A digest of the protocol:
as §1

Data set [9] relates to Splenocyte. Description: Immunosuppressive activity in BALB/c mouse splenocytes assessed as reduction in concanavalin-A-induced IL4 production at 1 uM after 48 hrs by ELISA. The format is functional. Also on record: scale not given: the % may be the effect or the level left. In short, it runs like this: as §1
Data set [10] in a line: Toxicity in subcutaneously dosed C57BL/6 mouse transplanted with trunk skin of BALB/c mouse. The note with it: in vivo, sc. Format: organism-based.

With `CCCCCCCCCCN1C[C@H](O)[C@@H](O)[C@@H](O)C1=O`, the inhibition at 30 µM in data set [1] was under 40%.

For the compound `CCCCCCCCCCN1C[C@H](O)[C@@H](O)[C@H](O)C1=O`, in [1], the inhibition at 30 µM is under 40%.

`CCCCCCCCCCN1C[C@@H](O)[C@H](O)[C@@H](O)C1`: the Activity entry in data set [2] was “Non-toxic”; in data set [4] it was 60.9%; in data set [6], 89.1%. The inhibition at 30 µM in [1] is 45.9%. In addition, in [3], the MST turned out to be 14.71 days. Moreover, the outcome in data set [5] and in [7] was Active.

Take `CCCCCCCCCCN1C[C@H](O)[C@H](O)C1=O`: the inhibition at 30 µM in data set [1] was under 40%.

For the compound `CCCCCCCCCCN1C[C@@H](O)C(O)[C@H](O)C1`, the results for the Activity entry in [2], in data set [4] and in data set [6] were “Non-toxic”, 85.6% and 75%, respectively. In addition, the inhibition at 30 µM in [1] was 59%. Further, the MST in data set [3] was 15.2 days. Moreover, the result in data set [5] and in [7] was Active.

With `CCCCCCCCCCN1C[C@H](O)C(O)[C@@H](O)C1`, the Activity entry in data set [2] was “Non-toxic”; in data set [4], 95.7%; in [6] it was 78.1%. Also, in data set [1], the inhibition at 30 µM stood at 57.2%. Moreover, in data set [3], the MST came out at 14.14 days. Also, the outcome in data set [5] and in data set [7] was Active.

In the case of `C/C=C/C[C@@H](C)[C@@H](O)[C@H]1C(=O)N[C@@H](CC)C(=O)N(C)CC(=O)N(C)[C@@H](CC(C)C)C(=O)N[C@@H](C(C)C)C(=O)N(C)[C@@H](CC(C)C)C(=O)N[C@@H](C)C(=O)N[C@H](C)C(=O)N(C)[C@@H](CC(C)C)C(=O)N(C)[C@@H](CC(C)C)C(=O)N(C)[C@@H](C(C)C)C(=O)N1C` [CYCLOSPORINE], the results for the Activity in data set [8] and in data set [9] were 97.1% and 96.8%, respectively.

With `CCCCCCCCCCN1C[C@@H](O)[C@@H](O)C1`, the Activity result in data set [2] is reported as “Non-toxic”; in data set [4] it was 88.6%; in [6], 94.7%. Further, the inhibition at 30 µM in [1] stood at 61%. In addition, the MST in data set [3] was 15.6 days. This compound also had a median lethal dose (LD50) in [10] of 392 mg/kg. In addition, the outcome in [5] and in data set [7] was Active.

On to `CCCCCCCCN1C[C@@H](O)[C@H](O)[C@@H](O)C1`, for which the inhibition at 30 µM in data set [1] turned out to be 27.1%. For the same compound, the results for the Activity in data set [4] and in data set [6] were 8.7% and 40.3%, respectively. Besides, the outcome in data set [7] was Active.

As for `CCCCCCCCCCN1C[C@@H](O)[C@@H](O)[C@H](O)C1=O`, the inhibition at 30 µM in [1] was under 40%.
